# High-throughput results: PubChem, several laboratories
# M1 antagonist – antagonists of rat M1 muscarinic receptor; CHO-M1 cells, Fluo-4 calcium, ACh EC80 antagonist mode; stronger effect = lower value; hit rate 3.4% among 64,000; B-score at 10 µM; AID 628;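 active = calcium fluorescence response, raw or row-and-column corrected B-score, differing from the plate sample mean either way at a set confidence level, mostly lower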
# Target sequence (P08482 whole entry, looked up): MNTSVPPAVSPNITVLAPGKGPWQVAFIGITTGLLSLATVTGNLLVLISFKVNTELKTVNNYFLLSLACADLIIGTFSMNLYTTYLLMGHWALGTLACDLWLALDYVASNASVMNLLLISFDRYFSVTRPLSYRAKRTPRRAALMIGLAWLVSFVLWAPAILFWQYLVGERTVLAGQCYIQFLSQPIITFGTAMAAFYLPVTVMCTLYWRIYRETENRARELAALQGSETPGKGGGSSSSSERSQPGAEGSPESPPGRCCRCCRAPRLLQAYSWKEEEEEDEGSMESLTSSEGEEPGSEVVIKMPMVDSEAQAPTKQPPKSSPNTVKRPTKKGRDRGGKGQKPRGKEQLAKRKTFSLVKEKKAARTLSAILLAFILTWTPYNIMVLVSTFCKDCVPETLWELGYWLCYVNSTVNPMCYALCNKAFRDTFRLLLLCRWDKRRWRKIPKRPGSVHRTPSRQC
# DAT uptake mod – human DAT dopamine uptake with cocaine, either direction. Q01959. LLC-PK1 hDAT cells, [14C]-dopamine uptake with cocaine IC80; actives deviate in either direction. B-score at 10 µM. hit rate 1.3% among 110,000. AID 449768;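 active = Z score or B-score, a plate-position-corrected score, falls beyond the plate's 99.7% confidence bounds, in either direction; inactive = both scores lie inside the 99.7% bounds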;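 note: scored against the spread of the other compound wells on the same plate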
# D1 mod – D1 dopamine receptor (human) allosteric modulation; B-score at 10 µM; hit rate 5.9% among 58,000; HEK293 D1, CRE-luciferase, dopamine EC30 potentiation; actives deviate in either direction; P21728; AID 641;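 active = luminescence count or its row- and column-corrected plate score outside the 99.7% band of the plate's sample wells, on either side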
# M1 agonist – activates the M1 muscarinic receptor | CHO-M1 cells, Fluo-4 calcium fluorescence, agonist mode; stronger effect = higher value | B-score at 10 µM | hit rate 3% among 64,000;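 active = fluorescence rise, raw or as B-score row- and column-corrected plate score, outside the 99.7% band of its plate's samples, either direction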
# Jurkat tox 60K – cytotoxic compounds reducing Jurkat cell viability; Jurkat E6.1 viability, ATP luminescence, 48 h; inhibition, % at 4 µM; hit rate 1.2% among 56,000; AID 463;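 active = inhibition above the mean inhibition of all tested compounds plus 3 SD, cut at about 28% in these data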
# HEK293 NFkB inh – lowers PMA/ionomycin-induced NF-kB signal in HEK293 cells; inhibition, % at 3 µM; AID 465; hit rate 0.21% among 62,000; HEK-293 NF-kB luciferase reporter, luminescence;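 active = inhibition above the mean of all tested compounds plus 3 SD, cut at about 40% in these data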;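 note: 0% = stimulated DMSO wells and 100% = 10 µM reference inhibitor 5653914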
#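 System: NF-kB luciferase reporter HEK-293 cells | Replication: Single test | Control set: DMSO vs reference inhibitor | Evaluation: % inhibition | Schedule: 1 h pretreatment, 16 h stimulation, 37 °C | Probe or stimulus: PMA with ionomycin | Compound dosing: One dose, 3 µM | Detection: Luciferase luminescence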
# Numbers without * were called inactive; . = no result given. Most compounds without a hit are left out; they make up all but 7.6% or so of the library.
SMILES,M1 antagonist,DAT uptake mod,D1 mod,M1 agonist,Jurkat tox 60K,HEK293 NFkB inh
O=C(C1CCCCC1)N1CCCC(c2nc3c(nnn3Cc3ccccc3)c(=O)[nH]2)C1 (stereo not drawn),-2,2.37*,.,0.741,1.3,10.7
CC(=O)NCCn1c(SCC(=O)c2ccc(Cl)cc2)nc2ccccc2c1=O,.,0.214,.,.,.,.
CCOc1ccc(NC(=O)c2ccccc2O)cc1,0.00278,2.3,-4.71*,-1.73,7.3,-22.1
COc1ccc(-c2nnc(SCC(=O)Nc3ccccc3OC)o2)cc1,-0.0704,-0.898,0.123,-0.371,9.4,-3.3
Cn1c(=O)c2c(nc(N3CCCCC3)n2CCSc2nc3ccccc3o2)n(C)c1=O,-0.924,.,0.0398,-0.755,5.0,13.9
COc1ccc(O[C@H]2C=C[C@@H](c3ccccc3)O[C@@H]2COC(=O)CCC(C)=NO[C@@H]2O[C@H](COC(C)=O)[C@@H](OC(C)=O)[C@H](OC(C)=O)[C@H]2OC(C)=O)cc1,.,1.32,.,.,.,.
CN(CC(=O)NCc1cccs1)S(=O)(=O)c1cccc2nsnc12,0.442,-9.06*,-0.815,-1.01,7.3,-4.5
O=C(Nc1ccc(Cl)cn1)c1cccc(F)c1,0.0463,0.582,0.0414,-0.0546,84.8*,-1.8
Cc1ccc(S(=O)(=O)NC(C)(C)CSc2nnc(Nc3ccccc3)s2)cc1,.,-8.11*,.,.,.,.
CCC(=O)N1CCN(c2ccc(Cl)cc2NC(=O)Cc2ccccc2)CC1,0.711,0.47,-0.0607,0.0186,0.5,10.4
CCOC(=O)c1sc2nc(C)n(CC(=O)NCC3CCCO3)c(=O)c2c1C (stereo not drawn),-0.383,-0.287,-0.333,-0.83,8.8,10.2
c1c2c(cc3sc(N4CCOCC4)nc13)OCCO2,-1.07,0.253,-4.87*,0.138,4.6,33.1
CC(C)CN1C(=O)c2ccc(NC(=O)c3ccccc3F)cc2C1=O,.,-1.39,.,.,.,.
CCn1c2ccccc2c2nnc(SCN3C(=O)c4ccccc4C3=O)nc21,-0.344,.,9.45*,-1.07,3.8,12.0
Cc1cc(C(F)(F)F)nn1CC(=O)NNC(=S)Nc1cccc(Cl)c1,.,-1.38,.,.,.,.
COc1ccc(NC(=O)c2ccco2)cc1NC(=O)c1cccs1,0.871,1.81*,-0.0303,-0.823,-6.8,17.4
c1ccc2c(N3CCCCC3)nc(N3CCCCC3)nc2c1,-1.07,-0.0945,.,0.00247,.,.
Cc1ccc2cc(CCNC(=O)c3ccc4c(c3)OCO4)c(=O)[nH]c2c1C,.,-0.212,.,.,.,.
CC(C)Cn1c(N)c(C(=O)COC(=O)c2cc(-c3ccccc3)nc3ccccc23)c(=O)n(C)c1=O,.,2.47*,.,.,.,.
CC(C)Cc1nnc(NS(C)(=O)=O)s1,.,-7.83*,.,.,.,.
COc1ccc(-n2c(SCC(N)=O)nc3sc4c(c3c2=O)CCN(C)C4)cc1,0.509,-1.36,0.462,-1.12,.,.
COc1ccc(-c2cc(C(F)(F)F)nc(SCC(=O)NCCN3CCOCC3)n2)cc1OC,.,0.0499,.,.,.,.
O=C(NCc1cccnc1)C1CC(=O)N(c2ccc(Cl)cc2)C1 (stereo not drawn),0.119,-0.0627,0.0212,1.64,-0.1,18.1
COc1ccc(C(=O)NCc2nnc(SC)n2C2CCCCC2)cc1,0.35,-0.773,1.42,0.245,-0.1,4.4
CCOc1ccc(C=NC23CN4CN(CN(C4)C2)C3)cc1,-0.131,0.789,1.04,-0.363,1.1,8.8
SMILES,M1 antagonist,DAT uptake mod,D1 mod,M1 agonist,Jurkat tox 60K,HEK293 NFkB inh
CN(C)CCCNCC(=O)Nc1ccccc1N1CCOCC1,.,-7.71*,.,.,.,.
Cn1c(=O)c(=O)n(C)c2cc(S(=O)(=O)Nc3ccc4c(c3)OCCO4)ccc21,0.00825,-0.0384,-5.71*,0.0338,4.2,6.4
Cc1cc(Br)cc(C)c1NC(=S)NC(=O)CC(C)C,.,-7.96*,.,.,.,.
CC1=CC(C)(C)N2C(=O)C3(C(C#N)=C(N)Oc4cc(O)ccc43)c3c(C)c(C)cc1c32 (stereo not drawn),.,2.63*,.,.,.,.
CNC(=O)CCc1nc(-c2ccc(C(C)(C)C)cc2)no1,-0.488,-0.404,.,-0.0533,-5.3,69.8*
COc1ccc(/C=N/OCC(=O)N2CC3(C)CC2CC(C)(C)C3)cc1 (stereo not drawn),.,3.66*,.,.,.,.
O=C(NCC(c1cccs1)N1CCOCC1)c1ccc(Cl)s1 (stereo not drawn),0.0181,-1.8,-1.76,0.0142,95.0*,12.9
O=C(Nc1ccccc1)c1ccc(NCc2ccco2)c(S(=O)(=O)N2CCOCC2)c1,-0.226,-0.979,-2.08,-0.691,-9.2,-6.0
CCc1c(C)nc2ncnn2c1N1CCCC(C(=O)NCCc2ccccc2)C1 (stereo not drawn),-0.406,-0.141,0.144,-0.113,.,-0.3
O=C(NCCN1CCOCC1)c1ccc(Cl)cc1[N+](=O)[O-],.,0.914,.,.,.,.
Cc1ccc(S(=O)(=O)N2CCOCC2)c(C)c1-n1cnnn1,-0.0383,-0.836,0.713,-2.26,-6.7,17.8
C/C(CC1(O)C(=O)Nc2ccccc21)=N\O (stereo not drawn),.,-0.905,.,.,.,.
c1cncc(-c2nc3c(ccc4ccccc43)[nH]2)c1,.,-0.000381,.,.,.,.
NC(=O)C1CCN(CC(=O)Nc2ccccn2)CC1,-1.04,.,0.0234,1.31,10.4,-4.0
COc1cccc(C(=O)Nc2nnc(C(C)C)s2)c1,-0.00443,0.45,-3.29*,-0.678,.,-47.1
O=C(CCN1CCOCC1)c1ccc2c(c1)OCCO2,.,-0.301,.,.,.,.
COC(=O)c1nnn(-c2nc(N3CCCCC3)nc(N3CCCCC3)n2)c1C,0.408,.,0.766,0.715,-11.3,-1.2
O=C(CC1Nc2ccccc2NC1=O)NC1CCCCC1 (stereo not drawn),0.356,.,-0.0311,-1.15,-1.9,-12.2
O=C1c2cccnc2C(=O)N1Cc1ccco1,0.294,-0.639,-1.43,0.686,-2.2,8.3
C=C(C)C(=O)Nc1cccc(C2=NOC3(C2)C[C@@H](C(N)=O)N(C(=O)CCCCC)C3)c1 (stereo partly drawn),.,-0.0285,.,.,.,.
CCn1c(SCC(=O)N2CCCc3ccccc32)nnc1-c1c[nH]c2ccccc12,-0.528,0.986,0.258,0.409,-4.0,-7.3
COc1ccc(NC(=O)c2ccco2)cc1NC(=O)c1ccc(Br)o1,-0.062,0.674,.,8.87*,9.4,5.9
CCCn1c(SCC(=O)N2CCCc3ccccc32)nc2c1c(=O)n(C)c(=O)n2C,0.395,.,4.18*,1.88,13.0,9.1
COc1cc2c(cc1NC(=O)COc1ccc3ccccc3c1)oc1ccccc12,.,-7.78*,.,.,.,.
COc1cccc(C2CC(=O)Nc3cc4c(cc32)OCCO4)c1OC(C)C (stereo not drawn),0.369,-0.0247,1.27,-0.0175,10.1,10.1
O=C(CSc1nnc2scc(-c3ccccc3)n12)N1CCN(Cc2ccccc2)CC1,-0.041,2.09*,1.39,-0.92,-8.3,12.2
O=C(Oc1cccc(NC(=O)c2ccco2)c1)c1cccc(S(=O)(=O)N2CCCCC2)c1,.,-7.9*,.,.,.,.
O=C(CSc1nnc(Cc2ccccc2)n1C1CCCCC1)N1CCOCC1,1.12*,0.679,1.54,0.852,-0.9,8.2
CCOc1ccc(C(=O)N2CCCC2)cc1,.,5.88*,.,.,.,.
